Assay outcomes from PubChem.
FXIa inh 1536 – human FXIa protease inhibitors, primary screen, biochemical, 1536-well; Coagulation factor XI (Homo sapiens), P03951; purified FXIa, Boc-Glu-Ala-Arg-AMC fluorogenic substrate; inhibition, % at 5 µM; 220,000 compounds, 0.14% hits;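 active = inhibition of at least 40%; inactive = inhibition below 40%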;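 note: fluorescence of freed AMC excited at 355 nm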
thrombin 1536 – human alpha-thrombin inhibitors, primary screen, counter-screen for coagulation protease inhibitor project, biochemical, 1536-well, fluorogenic AMC substrate. Boc-VPR-AMC fluorogenic substrate cleavage. inhibition, % at 5 µM. 220,000 compounds, 0.26% hits;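 active = inhibition at or above 40%; inactive = inhibition below 40%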
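Test system: human alpha-thrombin protein / Dosing: one concentration per compound, 5 µM, with 0.2% DMSO / Medium: pH 7.5 Tris-saline with Tween 20 / Benchmarks: no-compound enzyme wells and no-enzyme blanks / Read-out basis: percent inhibition of thrombin substrate cleavage / Timing: reaction at room temperature / Measured by: fluorescence, ex 355 nm, em 460 nm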
Wee1 degr inh – Wee1 degradation inhibitors, primary screen, cell-based, HeLa, Wee1K328M-luciferase, luminescence | Wee1-like protein kinase (Homo sapiens), P30291 | HeLa Luc-Wee1K328M stability; 100% = proteasome inhibitor MG132 effect | AID 1321, 2008 | reporter increase, % at 5 µM | 220,000 compounds, 1.2% hits;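 active = activation above the mean of all tested compounds plus 3 SD, set per screening run, cut at about 8.8% in these data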;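 note: cells exposed to compound for 20 h before luminescence read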
KLK5 inh – human KLK5 protease inhibitors, primary screen, biochemical, 1536-well | Kallikrein-5 (Homo sapiens), Q9Y337 | recombinant hK5, fluorogenic AMC substrate cleavage | inhibition, % at 5 µM | 210,000 compounds, 0.59% hits | AID 873, 2007;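 active = inhibition of 40% or more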
FXIIa inh 1536 – human FXIIa protease inhibitors, primary screen, biochemical, 1536-well; purified FXIIa, Boc-QGR-AMC fluorogenic substrate, 2 h; 220,000 compounds, 0.3% hits; Coagulation factor XII (Homo sapiens), P00748; inhibition, % at 5 µM; AID 800, 2007; in the data active = inhibition above about 40%
Target sequence (P00748 20-372 limits assumed): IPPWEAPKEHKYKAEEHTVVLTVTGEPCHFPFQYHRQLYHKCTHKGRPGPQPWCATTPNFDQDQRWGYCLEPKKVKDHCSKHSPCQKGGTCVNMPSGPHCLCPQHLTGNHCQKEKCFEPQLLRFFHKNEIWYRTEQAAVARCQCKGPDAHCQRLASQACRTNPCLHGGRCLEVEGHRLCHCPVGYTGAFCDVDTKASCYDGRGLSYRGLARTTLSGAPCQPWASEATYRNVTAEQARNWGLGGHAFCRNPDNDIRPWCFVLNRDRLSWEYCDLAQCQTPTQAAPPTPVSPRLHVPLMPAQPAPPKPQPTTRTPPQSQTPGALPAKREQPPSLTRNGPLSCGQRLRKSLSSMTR
Target sequence (P00748 373-615 limits assumed): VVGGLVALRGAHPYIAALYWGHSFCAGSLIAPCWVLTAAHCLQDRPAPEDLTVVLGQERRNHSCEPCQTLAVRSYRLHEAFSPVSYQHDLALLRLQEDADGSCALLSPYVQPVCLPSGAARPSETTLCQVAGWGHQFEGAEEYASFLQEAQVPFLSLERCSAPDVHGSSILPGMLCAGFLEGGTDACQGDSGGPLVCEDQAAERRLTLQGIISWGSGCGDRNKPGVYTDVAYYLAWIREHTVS
Platelet DG rel – inhibitors of platelet dense granule secretion, primary screen, cell-based, MLPCN, human platelets; human platelet-rich plasma, SFLLRN dense granule ATP release, luminescence; inhibition, %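 (compounds screened at 7.5 µM in platelet-rich plasma)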; 300,000 compounds, 0.22% hits; AID 1663, 2009;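 active = mean replicate score, as percent of positive control, at or above 50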
Large screens that a line does not name were inactive. An excerpt weighted towards active compounds, which were near 1.8% of everything screened.

CCCCc1cc(=O)oc2cc(OCC(=O)N3CCc4ccccc43)ccc12	none
CCOc1ccc(/C=N/n2cnnc2)cc1	none
O=C(O)c1cc([N+](=O)[O-])c(N2CCCC2)c([N+](=O)[O-])c1	none
O=S(=O)(Nc1ccc(N2CCOCC2)cc1)c1c(F)cc(F)cc1Br	none (no result: FXIa inh 1536, thrombin 1536, Wee1 degr inh, KLK5 inh, FXIIa inh 1536)
CC(C)COc1ccc(C(=O)NC(CC(C)C)C(=O)O)cc1 (stereo not drawn)	none
CC(O)C(=O)N/N=C/c1cccc2ccccc12 (stereo not drawn)	thrombin 1536 48, KLK5 inh 41
COc1ccc(/C=N/NC(=O)CN(C2=NS(=O)(=O)c3ccccc32)c2ccccc2)cc1OC	none
CC(C)C[C@H](NC(=O)[C@H](Cc1ccccc1)n1c(=O)[nH]c2ccccc2c1=O)C(=O)N1CCC[C@H]1C(=O)O	none (no result: FXIa inh 1536, thrombin 1536, Wee1 degr inh, KLK5 inh, FXIIa inh 1536)
Fc1ccc(NC(=S)Nc2cccnc2)c(F)c1F	Wee1 degr inh 9.5
Cc1ccc2nc(NC(=O)CSCC(=O)OCC(=O)c3ccccc3)sc2c1	thrombin 1536 93
O=C(CS(=O)(=O)c1ccc2ccccc2c1)Nc1ccccc1Cl	KLK5 inh 57.9
Oc1ccc(N=Nc2ccc3ccccc3c2)cc1	Platelet DG rel 54.1 (no result: FXIa inh 1536, thrombin 1536, Wee1 degr inh, KLK5 inh, FXIIa inh 1536)
COc1cc(NC(=O)SC2=NCCS2)cc(OC)c1	none (no result: Platelet DG rel)
COc1ccc(-c2cc(C(F)(F)F)nc(S(=O)(=O)CCC(=O)N3CCOCC3)n2)cc1	Platelet DG rel 133.8
CN(C)CCN(Cc1ccccc1)S(=O)(=O)c1ccc(-c2ccc(=O)[nH]n2)s1	Platelet DG rel 51.3 (no result: FXIa inh 1536, thrombin 1536, Wee1 degr inh, KLK5 inh, FXIIa inh 1536)
O=C(CC1CC2CCC1C2)Nc1nc(-c2ccccn2)cs1 (stereo not drawn)	KLK5 inh 87
COc1cccc(N2C(=O)CC(NNc3nc4ccccc4s3)C2=O)c1 (stereo not drawn)	KLK5 inh 40.3
Cc1ccc(N=Nc2cc(C)ccc2N)cc1	Platelet DG rel 70
O=C(Nc1ccccc1)c1ccccc1CCc1ccccc1	none
CCCn1c(=N)n(CCOCCOCCn2c(=N)n(CCC)c3ccccc32)c2ccccc21	none (no result: FXIa inh 1536, thrombin 1536, KLK5 inh, FXIIa inh 1536, Platelet DG rel)
Cc1cccc(CS(=O)(=O)Cc2ccc(C(=O)NCc3cccs3)o2)c1	none
CCN(CC)C(=O)CSc1nc2ccccc2c(=O)n1CC	KLK5 inh 87.5
C=CCOC(=O)c1c(C)nc2cc3c(cc2c1C)OCO3	KLK5 inh 44
O=C(N/N=C1/SCC(=O)N1Cc1ccco1)c1ccccc1F	none
O=C(O)/C(=C/c1ccco1)NC(=O)c1ccccc1	none
COCc1cc(C)nc(Nc2ccccc2OC)c1C#N	none (no result: FXIa inh 1536, thrombin 1536, Wee1 degr inh, KLK5 inh, FXIIa inh 1536)
CC1CN(CC(O)COC2CCC(C(C)(C)C)CC2)CC(C)O1 (stereo not drawn)	KLK5 inh 43
CCOCC(=O)Nc1nc2ccc(C)cc2s1	none
Cc1noc(/C=C/c2cccs2)c1S(=O)(=O)N1CCC(C(=O)NCCCN2CCCC(C)C2)CC1 (stereo not drawn)	Wee1 degr inh 9.2 (no result: KLK5 inh)
CC(C)n1c(=S)[nH]c2scc(-c3cccs3)c2c1=O	Wee1 degr inh 9.1
S=C1c2ccccc2CN1c1ccccc1	none
Cc1ccc(-c2c(C)sc(NC(=O)C3C4CCC(O4)C3C(=O)O)c2C(=O)OC(C)C)cc1 (stereo not drawn)	KLK5 inh 106.6
Cn1cnnc1SCC(=O)Nc1nc(-c2ccccc2)cs1	none
CC(C)CC(NC(=O)OC(C)(C)C)c1cn([C@@H](Cc2ccc(O)cc2)C(=O)N2CCN(C(=O)OC(C)(C)C)CC2)nn1 (stereo partly drawn)	none
CC(C)(C)n1nc(-c2ccc(Cl)cc2)c2c(N)ncnc21	Platelet DG rel 71.5
O=C(c1nc2ccccc2s1)N1CCN(c2ccccn2)CC1	thrombin 1536 44.9 (no result: Platelet DG rel)
CCOc1cc(/C=N/n2cnnc2)cc(Br)c1O	FXIIa inh 1536 43
COc1cc(CNC(C)(C)CO)ccc1OCC(=O)Nc1ccc(Br)cc1	KLK5 inh 41.7
O=C(Nc1nc2ccc(S(=O)(=O)N3CCCCC3)cc2s1)C1CCCO1 (stereo not drawn)	none
CCOC(=O)c1c(C)[nH]c(C(=O)CSc2nnc(-c3ccncc3)n2CC)c1C	none
COCCNC(=O)Cn1nc(C(F)(F)F)cc1C	thrombin 1536 104.0, KLK5 inh 44.1 (no result: Platelet DG rel)
COc1ccc(S(=O)(=O)Nc2ccc(CC#N)cc2)cc1	KLK5 inh 43.3 (no result: Platelet DG rel)
Cc1ccc(NC(=O)CSc2nnc([C@H](C)NC(=O)OC(C)(C)C)o2)c(C)c1	FXIIa inh 1536 107.4
COC(=O)c1cc(-c2ccc3c(c2)OCO3)nc2ccccc12	none
COc1cc(/C=N/n2cnnc2)ccc1OC(=O)c1ccncc1	none
CC1CCN(Cc2nnnn2CCCC(=O)N(C)C(C)c2ccccn2)CC1 (stereo not drawn)	none (no result: FXIa inh 1536, thrombin 1536, Wee1 degr inh, KLK5 inh, FXIIa inh 1536)
C/C(=N/Oc1nc(C)cc(C)n1)c1ccc(Br)cc1	KLK5 inh 41.2
COc1ccc(C2N3CC4(C)CN2CC(C)(C3)C4=O)cc1OC (stereo not drawn)	KLK5 inh 61.4
O=C(CN1C(=O)c2cccnc2Oc2ccc(Cl)cc21)N1CCCC1	none (no result: FXIa inh 1536, thrombin 1536, Wee1 degr inh, KLK5 inh, FXIIa inh 1536)
O=C(NCCC(=O)N1CCc2ccccc21)c1ccccc1Cl	none (no result: FXIa inh 1536, thrombin 1536, Wee1 degr inh, KLK5 inh, FXIIa inh 1536)
Cc1ccc2nc(NC(=O)COC(=O)c3ccccn3)sc2c1	Wee1 degr inh 9.3
O=C1OC(Nc2ccc(F)c([N+](=O)[O-])c2)c2ccccc21 (stereo not drawn)	FXIa inh 1536 44, thrombin 1536 50
Cc1ccc(S(=O)(=O)N(C)CC(=O)N2CCN(Cc3ccccc3)CC2)cc1	none (no result: FXIa inh 1536, thrombin 1536, Wee1 degr inh, KLK5 inh, FXIIa inh 1536)
O=C1CN(S(=O)(=O)c2cccc(Cl)c2Cl)c2ccccc2N1	none (no result: FXIa inh 1536, thrombin 1536, Wee1 degr inh, KLK5 inh, FXIIa inh 1536)
CCc1nn(CC(=O)N2CCCCCC2)c(=O)c2cc3ccccc3n12	none (no result: FXIa inh 1536, thrombin 1536, Wee1 degr inh, KLK5 inh, FXIIa inh 1536)
Cc1ccc2nc(N/C(=N/S(=O)(=O)c3ccc(F)cc3F)c3ccccc3)sc2c1	Wee1 degr inh 9.0 (no result: KLK5 inh)
COc1cc(/C=N/Nc2nncc3ccccc23)cc(OC)c1OC	none (no result: FXIa inh 1536, thrombin 1536, Wee1 degr inh, KLK5 inh, FXIIa inh 1536)
CCc1ccc(OCCNC(=O)c2ccc(S(=O)(=O)N(C)C)cc2)cc1	Wee1 degr inh 9.9
O=C(COc1ccc(S(=O)(=O)Nc2ccccc2)cc1)N1CCOCC1	thrombin 1536 53.1
O=C(Nc1nc(COc2ccccc2)cs1)C1CCC1	Wee1 degr inh 9.3
CCOC(=O)c1nc(NCc2ccccc2F)c2ccccc2n1	none
COc1cc(C(=O)N[C@H](C(=O)NC2CCCCCC2)C(C)C)cc(OC)c1OC	KLK5 inh 44.2
COc1ccc2c(c1)CCc1c(C(=O)NCc3ccc(F)cc3)noc1-2	FXIIa inh 1536 49.1
